Test results from ChEMBL document CHEMBL4622976, “Development of pH/Glutathione-Responsive Theranostic Agents Activated by Glutathione S-Transferase π for Human Colon Cancer” (J Med Chem, 2020).
Calls of active or inactive are those of the source. The calls are words filed in the database; no cut-off is given here.

Key:
[1] = Drug metabolism assessed as GSTpi (unknown origin) mediated compound fluorescence activation at 1 uM in presence of 1 mM Na+ by HPLC analysis; type: ADME; settings: human
Summary of the method: (§1)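 Selectivity test: compound (1 µM) with catalytic GSTπ and each analyte in water with 1% (v/v) DMSO at pH 4.0, 37 °C for 0.5 h. Analytes were cations at 1 mM; amino acids, vitamin C, Na2S and GSH at 100 µM. Readout was fluorescence emission spectra (excitation 440 nm, recorded 450–650 nm).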

[2] = Drug metabolism assessed as GSTpi (unknown origin) mediated compound fluorescence activation at 1 uM in presence of 1 mM Cu2+ by HPLC analysis; type: ADME; settings: human; summary of the method: as §1
[3] = Drug metabolism assessed as GSTpi (unknown origin) mediated compound fluorescence activation at 1 uM in presence of 1 mM Fe2+ by HPLC analysis; type: ADME; settings: human; summary of the method: as §1
[4] = Drug metabolism assessed as GSTpi (unknown origin) mediated compound fluorescence activation at 1 uM in presence of 100 uM lysine by HPLC analysis; type: ADME; settings: human; summary of the method: as §1
[5] = Drug metabolism assessed as GSTpi (unknown origin) mediated compound fluorescence activation at 1 uM in presence of 100 uM alanine by HPLC analysis; type: ADME; settings: human; summary of the method: as §1
[6] = Drug metabolism assessed as GSTpi (unknown origin) mediated compound fluorescence activation at 1 uM in presence of 100 uM glutamate by HPLC analysis; type: ADME; settings: human; summary of the method: as §1
[7] = Drug metabolism assessed as GSTpi (unknown origin) mediated compound fluorescence activation at 1 uM in presence of 100 uM Na2S by HPLC analysis; type: ADME; settings: human; summary of the method: as §1
[8] = Drug uptake in human CCD-841 cells at 1 uM measured within 10 mins by confocal fluorescence microscopy; type: ADME, cell-based
Summary of the method: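 Cells were seeded at 2×10^5 in glass-bottom dishes and allowed to attach. Medium was then replaced with DMEM containing 1 µM compound. Confocal images were taken every minute for 60 min with a 40× water objective, 405 nm laser and 480–530 nm filter. Intracellular fluorescence intensity was quantified.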

[9] = Drug uptake in lysosome of human HT-29 cells at 1 uM incubated for 60 mins by Lyso-tracker based confocal fluorescence microscopy; type: ADME, subcellular; settings: ht-29, 1 h
Summary of the method: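 HT29 and CCD841 cells were seeded at 2×10^5 in glass-bottom dishes. They were co-incubated in DMEM with compound (1 µM) and LysoTracker Red DND-99 (1 µM). Confocal imaging used a 40× water objective. Compound channel: 405 nm laser, 480–530 nm filter. LysoTracker channel: 561 nm laser, 580–630 nm filter.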

HepG2 = experiment: Antiproliferative activity against human HepG2 cells by MTT assay; type: functional, cell-based
Summary of the method: (§2)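 MTT assay. Cells were grown in DMEM/RPMI 1640 with 10% FBS, penicillin and streptomycin at 37 °C under 5% CO2. After a PBS wash, cells got 0.5 mg/mL MTT for 3 h at 37 °C. Formazan was dissolved in DMSO and absorbance read at 570 nm. Inhibition was expressed as a percentage and IC50 calculated. Means ± SD come from three separate experiments.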

[10] = Antiproliferative activity against rat 9L-2 cells by MTT assay; type: functional, cell-based; summary of the method: as §2
[11] = Cytotoxicity against human CCD-841 cells by MTT assay; type: cell-based; summary of the method: as §2
[12] = Drug localization in tumor of intra-operative mouse xenografted with human HT-29/Luc cells at 40 mg/kg, iv measured over 7 hrs post dose by fluorescence imaging assay; type: ADME, organism-based, Neoplasm; settings: in vivo
[13] = Toxicity in ICR mouse assessed as induction of abnormality in drinking behavior at 240 mg/kg, ip for 14 days; type: organism-based; settings: in vivo, 336 h
Summary of the method: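 Female ICR mice (n = 10 per group) given a single intraperitoneal dose at 240.0, 300.0, 375.0, 468.8 or 585.9 mg/kg, or vehicle. Deaths recorded at 1 h, 4 h and daily through day 14. Body weight, drinking, eating and activity observed for abnormality; LD50 derived from mortality.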

[14] = Toxicity in ICR mouse assessed as induction of animal death at 240 to 585.9 mg/kg, ip measured after 1 hr; type: organism-based; settings: in vivo
Summary of the method: (§3)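 Female ICR mice, randomised, n = 10 per group. Single intraperitoneal dose of 240.0, 300.0, 375.0, 468.8 or 585.9 mg/kg, or vehicle. Deaths recorded at 1 h, 4 h, days 1–4 and days 5–14. Body weight, drinking, eating and activity observed over 14 days. Survival percentage taken on day 14; LD50 derived from the dose–mortality data.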

[15] = Toxicity in ICR mouse assessed as induction of animal death at 240 to 300 mg/kg, ip measured after 2 days; type: organism-based; settings: in vivo, 48 h; summary of the method: as §3
[16] = Toxicity in ICR mouse assessed as induction of animal death at 240 to 375 mg/kg, ip measured after 3 days; type: organism-based; settings: in vivo, 72 h; summary of the method: as §3
[17] = Toxicity in ICR mouse assessed as induction of animal death at 240 to 468.8 mg/kg, ip measured after 5 to 14 days; type: organism-based; settings: in vivo; summary of the method: as §3
[18] = Toxicity in ICR mouse assessed as induction of animal survival rate at 585.9 mg/kg, ip measured after 14 days; type: organism-based; settings: in vivo; summary of the method: as §3
[19] = Toxicity in ICR mouse assessed as induction of animal survival rate at 375 mg/kg, ip measured after 14 days; type: organism-based; settings: in vivo; summary of the method: as §3
[20] = Toxicity in ICR mouse assessed as induction of animal survival rate at 300 mg/kg, ip measured after 14 days; type: organism-based; settings: in vivo; summary of the method: as §3
HT-29 [21] = experiment: Antitumor activity against human HT-29 cells xenografted in nude BALB/c mouse assessed as reduction in tumor volume at 40 mg/kg, ip dosed every day for 21 days; type: functional, organism-based
[22] = Toxicity in BALB/c mouse xenografted with human hT-29 cells assessed as effect on body mass at 20 to 40 mg/kg, ip dosed every day for 21 days; type: organism-based; settings: in vivo, 504 h
Summary of the method: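 Female BALB/c nude mice, 5-6 weeks old, inoculated subcutaneously with 1×10^6 HT29 cells. At tumor volume 100 mm³, animals randomized to compound or saline, given intraperitoneally every day for 21 days. Body weight recorded every three days; animals euthanized at 20% weight loss. Tumor volume = ½(L×W²) from caliper measurements; tumors excised and weighed at the end.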

HT-29 [23] = experiment: Antitumor activity against human HT-29 cells xenografted in nude BALB/c mouse assessed as tumor weight level at 40 mg/kg, ip dosed every day for 21 days (reference value: 1.49 +/- 0.27 g); type: functional
HT-29 [24] = experiment: Induction of apoptosis in human HT-29 cells assessed as reduction in Bcl2 protein level incubated for 72 hrs by Western blot analysis; type: functional, cell-based
Summary of the method: (§4)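 HT29 cells (1.5×10^5/mL) were treated for 72 h and lysed. Lysate (0.05 mg/lane) was run on 12% SDS-PAGE and transferred to nitrocellulose. After blocking in 5% non-fat milk, blots were probed for Bax, Bcl-2, cleaved caspase-3, cleaved PARP, LC3, p62 and beclin-1. Levels were normalised to β-actin, and means ± SD taken from three independent assays.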

HT-29 [25] = experiment: Induction of autophagy in human HT-29 cells assessed as increase in Beclin-1 protein level incubated for 72 hrs by Western blot analysis; type: functional, cell-based; summary of the method: as §4

## COc1cc(-c2nc(NC(=O)OCC3=CCCCC3=O)cc3c2[nH]c2ccccc23)cc(OC)c1OC
[1]
  Drug metabolism: Metabolite_Notdetected
[2]
  Drug metabolism: Metabolite_Notdetected
[3]
  Drug metabolism: Metabolite_Notdetected
[4]
  Drug metabolism: Metabolite_Notdetected
[5]
  Drug metabolism: Metabolite_Notdetected
[6]
  Drug metabolism: Metabolite_Notdetected
[7]
  Drug metabolism: Metabolite_Notdetected
[8]
  Drug uptake: Not Active
[9]
  Drug uptake: Active
HepG2
  IC50: 1.57 µM
[10]
  IC50: 4.32 µM
[11]
  IC50: 23.4 µM
[12]
  Drug uptake: Active
[13]
  Activity: Non-Toxic
[14]
  Activity: Non-Toxic
[15]
  Activity: Non-Toxic
[16]
  Activity: Non-Toxic
[17]
  Activity: Non-Toxic
[18]
  survival at 336 h: 10%
[19]
  survival at 336 h: 80%
[20]
  survival at 336 h: 100%
HT-29 [21]
  Activity: Active
[22]
  Activity: Non-Toxic
HT-29 [23]
  Activity: 0.48 g
HT-29 [24]
  Activity: Dose-dependent effect
HT-29 [25]
  Activity: Dose-dependent effect
